In ChEMBL document CHEMBL1134399 (J Med Chem, 2001) one finds Ki and IC50 data, which are given here for four compounds.

In experiment [1] the target is Somatostatin receptor type 5 (Homo sapiens, UniProt P35346). The experiment can be described thus: Ability to displace [125 I]labelled Tyr11-somatostatin from human hsst-5 receptor expressed on CHO cells. Type of experiment: cell-based. In a few lines: (§1)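 Membranes from stably transfected CHO-K1 clones, prepared in ice-cold 50 mM Tris-HCl and resuspended in 10 mM Tris-HCl. Stopped by filtration through PEI-soaked GF/C filters. Nonspecific binding taken with 1.0 μM SRIF. Ki ± SEM from concentration-dependent displacement.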
Somatostatin receptor type 5, sequence (P35346 whole entry): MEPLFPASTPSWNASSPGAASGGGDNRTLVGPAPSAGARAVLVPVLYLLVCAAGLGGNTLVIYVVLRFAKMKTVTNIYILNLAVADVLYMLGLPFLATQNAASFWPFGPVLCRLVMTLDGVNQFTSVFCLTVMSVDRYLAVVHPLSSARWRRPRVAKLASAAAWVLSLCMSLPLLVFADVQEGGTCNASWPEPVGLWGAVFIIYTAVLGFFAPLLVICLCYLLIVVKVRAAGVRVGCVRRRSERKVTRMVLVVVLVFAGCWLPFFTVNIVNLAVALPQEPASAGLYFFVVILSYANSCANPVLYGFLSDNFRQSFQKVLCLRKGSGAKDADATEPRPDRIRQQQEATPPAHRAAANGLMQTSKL

Experiment [2] has as its target Somatostatin receptor type 4 (Homo sapiens, UniProt P31391). The experiment can be described thus: Ability to displace [125 I]labelled Tyr11-somatostatin from human hsst-4 receptor expressed on CHO cells. The class given is cell-based. In a few lines:
as §1

Experiment [3] addresses Somatostatin receptor type 3 (Homo sapiens, UniProt P32745). The experiment can be described thus: Ability to displace [125 I]labelled Tyr11-somatostatin from human hsst-3 receptor expressed on CHO cells. The class given is cell-based. In outline:
as §1

Experiment [4] has as its target Somatostatin receptor type 2 (Homo sapiens, UniProt P30874). The experiment can be described thus: Ability to displace [125 I]labelled Tyr11-somatostatin from human hsst-2 receptor expressed on CHO cells. Type of experiment: cell-based.
The target in experiment [5] is Somatostatin receptor type 1 (Homo sapiens, UniProt P30872). The experiment can be described thus: Ability to displace [125 I]labelled Tyr11-somatostatin from human hsst-1 receptor expressed on CHO cells. The class given is cell-based. In outline: as §1
Somatostatin receptor type 1, sequence (P30872 whole entry): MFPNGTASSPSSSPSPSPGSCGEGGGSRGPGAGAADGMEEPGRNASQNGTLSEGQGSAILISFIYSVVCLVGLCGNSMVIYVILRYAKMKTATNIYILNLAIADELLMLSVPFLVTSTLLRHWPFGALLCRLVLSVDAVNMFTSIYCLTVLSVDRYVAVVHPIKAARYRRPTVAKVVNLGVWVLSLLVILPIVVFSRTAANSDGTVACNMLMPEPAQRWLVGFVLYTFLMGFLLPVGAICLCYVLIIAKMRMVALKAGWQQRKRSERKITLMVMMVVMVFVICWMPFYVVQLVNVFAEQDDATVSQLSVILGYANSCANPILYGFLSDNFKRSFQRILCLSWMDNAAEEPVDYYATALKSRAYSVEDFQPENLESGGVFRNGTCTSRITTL
The next experiment concerns the target Somatostatin receptor. The experiment can be described thus: Antagonism of in vitro SRIF inhibition of GH release from rat pituitary cells in culture. Type of experiment: functional, cell-based. The following applies: pituitary gland cell. In outline:
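Dispersed anterior pituitary cells from adult male rats, cultured 4–5 days at 37 °C. Six doses per plate, triplicate wells. GH measured by double antibody RIA. Antagonist IC50 versus SRIF is the mean ± SEM of n dose-response curves.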

Where a SMILES comes first, the peptide text is derived from it. Bridges are numbered along the chain shown (N, C = ends). [ ]: non-standard residue; d: D form. Phe(4-CF3) = N[C@@H](Cc1ccc(C(F)(F)F)cc1)C(=O)O; 2Nal = N[C@@H](Cc1ccc2ccccc2c1)C(=O)O; 3Pal = N[C@@H](Cc1cccnc1)C(=O)O; NMeK = CN[C@@H](CCCCN)C(=O)O

Somatostatin receptor type 2, sequence (P30874 whole entry): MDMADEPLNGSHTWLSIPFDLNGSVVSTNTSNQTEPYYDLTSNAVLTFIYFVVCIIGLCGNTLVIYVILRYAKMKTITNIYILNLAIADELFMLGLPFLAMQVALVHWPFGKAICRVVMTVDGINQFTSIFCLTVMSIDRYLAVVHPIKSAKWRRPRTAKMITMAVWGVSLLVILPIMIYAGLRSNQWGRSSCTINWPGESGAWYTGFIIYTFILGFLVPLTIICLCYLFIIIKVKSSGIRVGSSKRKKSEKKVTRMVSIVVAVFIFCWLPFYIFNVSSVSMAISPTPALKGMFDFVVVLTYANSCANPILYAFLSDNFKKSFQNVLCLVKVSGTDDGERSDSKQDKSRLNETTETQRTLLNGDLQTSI
Somatostatin receptor type 3, sequence (P32745 whole entry): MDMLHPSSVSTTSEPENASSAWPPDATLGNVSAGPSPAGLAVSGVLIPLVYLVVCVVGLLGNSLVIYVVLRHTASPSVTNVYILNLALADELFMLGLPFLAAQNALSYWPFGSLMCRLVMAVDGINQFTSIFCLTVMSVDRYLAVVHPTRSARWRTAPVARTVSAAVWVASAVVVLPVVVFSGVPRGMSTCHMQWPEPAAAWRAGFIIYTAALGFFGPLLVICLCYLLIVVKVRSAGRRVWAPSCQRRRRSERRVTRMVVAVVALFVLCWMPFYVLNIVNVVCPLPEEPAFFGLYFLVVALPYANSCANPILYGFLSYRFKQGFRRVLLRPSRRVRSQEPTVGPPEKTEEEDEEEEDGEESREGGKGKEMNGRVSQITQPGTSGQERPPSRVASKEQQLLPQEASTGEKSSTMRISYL
Somatostatin receptor type 4, sequence (P31391 whole entry): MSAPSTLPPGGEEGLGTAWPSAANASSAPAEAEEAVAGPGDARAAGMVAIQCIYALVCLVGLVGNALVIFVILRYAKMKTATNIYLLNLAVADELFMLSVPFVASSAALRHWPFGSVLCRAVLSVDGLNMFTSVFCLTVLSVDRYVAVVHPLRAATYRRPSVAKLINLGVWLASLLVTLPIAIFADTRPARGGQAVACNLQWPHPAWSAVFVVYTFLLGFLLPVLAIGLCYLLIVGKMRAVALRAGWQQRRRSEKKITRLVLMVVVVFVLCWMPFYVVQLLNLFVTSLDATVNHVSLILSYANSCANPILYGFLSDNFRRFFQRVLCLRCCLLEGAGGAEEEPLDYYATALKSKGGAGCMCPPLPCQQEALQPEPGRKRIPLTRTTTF

The Ki is a dissociation constant, usually derived from enzyme kinetics or from competition with a known ligand. Read a low Ki as tighter binding. As for `C[C@@H](O)[C@@H]1NC(=O)[C@H](CCN)NC(=O)[C@@H](Cc2c[nH]c3ccccc23)NC(=O)[C@H](Cc2cccnc2)NC(=O)[C@H](NC(=O)[C@@H](N)Cc2ccc(Cl)cc2)CSSC[C@@H](C(=O)N[C@@H](Cc2ccc3ccccc3c2)C(N)=O)NC1=O`, the inhibitory constant (Ki) in experiment [1] is greater than 1000 nM; in experiment [2] (cho), greater than 1000 nM; in experiment [3] (cho), 23.6 nM; in experiment [4] (cho), 317 nM; in experiment [5] (cho), greater than 1000 nM.

By IC50 is commonly meant the concentration that gives 50% inhibition. `CN[C@@H](Cc1ccc(Cl)cc1)C(=O)N[C@H]1CSSC[C@H](C(=O)N[C@@H](Cc2ccc3ccccc3c2)C(N)=O)NC(=O)[C@@H]([C@H](C)O)NC(=O)[C@H](CCCCN)NC(=O)[C@@H](Cc2c[nH]c3ccccc23)NC(=O)[C@H](Cc2cccnc2)NC1=O`: the concentration for half-maximal inhibition (IC50) against Somatostatin receptor was determined as 7.8 nM.

Regarding `C[C@@H](O)[C@@H]1NC(=O)[C@H](CCCCN)N(C)C(=O)[C@@H](Cc2c[nH]c3ccccc23)NC(=O)[C@H](Cc2cccnc2)NC(=O)[C@H](NC(=O)[C@@H](N)Cc2ccc(C(F)(F)F)cc2)CSSC[C@@H](C(=O)N[C@@H](Cc2ccc3ccccc3c2)C(N)=O)NC1=O` (H-[Phe(4-CF3)][dC][3Pal][dW][NMeK]TC[2Nal]-NH2; disulfide 2-7), the Ki in experiment [2] is 1250 nM; in experiment [3], 40.2 nM; in experiment [4], 11.3 nM; in experiment [5], greater than 1000 nM.

At Somatostatin receptor, `C[C@H](O)[C@H]1NC(=O)[C@H](CCCCN)N(C)C(=O)[C@@H](Cc2c[nH]c3ccccc23)N(C)C(=O)[C@H](Cc2cccnc2)NC(=O)[C@@H](NC(=O)[C@@H](N)Cc2ccc(Cl)cc2)CSSC[C@H](C(=O)N[C@@H](Cc2ccc3ccccc3c2)C(N)=O)NC1=O` came in with an IC50 of 2.5 nM.
